# Active and inactive are the calls of the source. No cut-off for these calls is given here.
# Key:
# Cell membrane [1] = experiment: Induction of inner membrane permeabilization in methicillin-resistant Staphylococcus aureus ATCC 33591 at 2 times MIC measured for 12 mins by propidium iodide staining based fluorescence microscopic analysis; type: functional, subcellular
# How it was run: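 Mid-log cells were washed in 5 mM HEPES/5 mM glucose and set at 10^6 CFU/mL, then mixed with PI (10 μM stock). Baseline fluorescence (ex 535/em 617 nm) was read about 8 min at 2-min intervals. Compound was then added and reading continued for 12 min. Water-only negative control; three repeats.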
# Escherichia coli = experiment: Antibacterial activity against Escherichia coli ATCC 25922 in presence of monovalent Na+ and K+; type: functional
# How it was run: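 MIC by the standard broth dilution method, in medium made by dissolving TSB powder in 1× PBS (7.5 g per 250 mL), autoclaved, to supply Na+ and K+. Inoculum of log-phase bacteria at 10^6 CFU/mL. MIC = lowest concentration completely inhibiting growth.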
# Staphylococcus aureus [2] = experiment: Antibacterial activity against methicillin-resistant Staphylococcus aureus ATCC 33591 in presence of monovalent Na+ and K+; type: functional
# How it was run: (§1)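 MIC set up as in the standard broth microdilution (log-phase inoculum at 10^6 CFU/mL, complete growth inhibition end point). The medium was TSB dissolved in 1× PBS (7.5 g per 250 mL) and autoclaved, supplying Na+ and K+.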
# [3] = tested on: Staphylococcus epidermidis; experiment: Antibacterial activity against methicillin-resistant Staphylococcus epidermidis RP62A in presence of monovalent Na+ and K+; type: functional; how it was run: as §1
# Klebsiella pneumoniae [4] = experiment: Antibacterial activity against Klebsiella pneumoniae ATCC 13383; type: functional
# How it was run: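 Broth microdilution in TSB. Stocks at 5 mg/mL in DMSO diluted with TSB to 100 μg/mL, then serially diluted; highest test concentration 25 μg/mL. Bacteria grown 16 h, subcultured 6 h to log phase, adjusted to 10^6 CFU/mL by OD600. MIC = lowest concentration giving complete growth inhibition. At least three repeats, each in duplicate.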
# [5] = Hemolytic activity against mouse RBC measured after 1 hr by microplate reader analysis; type: ADME, cell-based, Erythrocyte; conditions: mouse red blood cells (erythrocytes)
# How it was run: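 Mouse red blood cells collected by centrifugation (500–700g, 10 min), washed three times in PBS, and diluted 20-fold in PBS. Mixed with 2-fold serial dilutions of compound (starting at 1 mg/mL in PBS) and incubated 1 h at 37 °C. After centrifugation, supernatant absorbance read at 540 nm. % hemolysis calculated relative to PBS (0%) and 2% Triton (100%). At least three repeats in duplicate.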
# Cell membrane [6] = experiment: Induction of cell membrane depolarization in Escherichia coli ATCC 25922 assessed as increase in fluorescence intensity measured after 30 mins by DiSC3 staining based fluorescence spectroscopic technique; type: subcellular
# How it was run: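 Mid-log E. coli washed in 5 mM HEPES/5 mM glucose and resuspended in HEPES/glucose/100 mM KCl to OD600 about 0.05. DiSC3(5) added (8 μL of a 10 μM solution per 200 μL). Fluorescence (ex 622 nm, em 670 nm) read at room temperature for 30 min, then compound added at 0.5, 1, 2 and 4 × MIC and monitoring continued. Controls: untreated and 1% Triton X-100. Three repeats in duplicate.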
# Staphylococcus aureus [7] = experiment: Antibacterial activity against methicillin-resistant Staphylococcus aureus ATCC 33591 measured for 13 passages; type: functional, organism-based
# How it was run: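 Serial-passage resistance test. A first MIC was run by TSB broth microdilution. Bacteria from the well after the last clear well were resuspended to about 10^6 CFU/mL for the next MIC. This was repeated for 13 passages.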
# Cell membrane [8] = experiment: Induction of cell membrane disruption in methicillin-resistant Staphylococcus aureus ATCC 33591 at 2 times MIC after 2 hrs by transmission electron microscopic analysis; type: subcellular
# How it was run: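 Bacteria at 10^6 CFU/mL were treated at 2× MIC for 2 h at 37 °C, pelleted, washed three times in PBS and resuspended in deionized water. Samples were dropped on grids, blotted, dried under vacuum at 50 °C for 30 s, then imaged by TEM. Untreated control.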
# Staphylococcus aureus [9] = experiment: Antibacterial activity against methicillin-resistant Staphylococcus aureus ATCC 33591 in presence of divalent Ca2+; type: functional
# How it was run: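 MIC set up as in the standard TSB broth microdilution (log-phase inoculum at 10^6 CFU/mL, complete growth inhibition end point). The medium was TSB prepared in DI water with CaCl2 added to 2 mM.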
# Klebsiella pneumoniae [10] = experiment: Antibacterial activity against Klebsiella pneumoniae ATCC 13383 in presence of divalent Ca2+; type: functional
# How it was run: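 MIC by the standard TSB broth dilution method, in TSB made with DI water and supplemented with CaCl2 to 2 mM. Inoculum of log-phase bacteria at 10^6 CFU/mL. MIC = lowest concentration completely inhibiting growth.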
smiles,measurement,setting,value
CCCCCCCCCC(=O)N[C@@H](CCCCN)CN1CC(=O)N(c2ccc(N3CN(C[C@H](CCCCN)NC(=O)CCCCCCCCC)CC3=O)cc2)C1,Activity,Cell membrane [1],Active
same,MIC,Escherichia coli,5 µg/mL
same,MIC,Staphylococcus aureus [2],4 µg/mL
same,MIC,[3],7 µg/mL
same,MIC,Klebsiella pneumoniae [4],5 µg/mL
same,HC50 at 1 h,[5],> 250 µg/mL
same,Activity,Cell membrane [6],Dose-dependent effect
same,Activity,Staphylococcus aureus [7],Active
same,Activity,Cell membrane [8],Active
same,MIC,Staphylococcus aureus [9],2 µg/mL
same,MIC,Klebsiella pneumoniae [10],5 µg/mL

# Reference: ChEMBL document CHEMBL4699493, “Development of Bis-cyclic Imidazolidine-4-one Derivatives as Potent Antibacterial Agents” (J Med Chem, 2020)
